Measurements pooled from the literature.
Lines come from different studies, so protocols differ.
gyrB: DNA gyrase subunit B (gyrB, Escherichia coli, UniProt P0AES6)
PKN1: Serine/threonine-protein kinase N1 (PKN1, Homo sapiens, UniProt Q16512)
CA9: Carbonic anhydrase 9 (CA9, Homo sapiens, UniProt Q16790)
Melanocortin receptor 5: Melanocortin receptor 5 (Mus musculus, UniProt P41149)
Adora1: Adenosine receptor A1 (Adora1, Rattus norvegicus, UniProt P25099)

SMILES	target	observed	mode	technique	notes	measurement	value
CNc1cccc2cc(C(=O)Nc3ccc(CC(=O)O)cc3)c(=O)[nH]c12	gyrB	binding	–	ITC	–	Kd	4.7 nM
Cc1cc(Nc2nc(N[C@@H](C)c3ccc(F)cc3)c(C#N)cc2F)n[nH]1	PKN1	enzyme activity	inhibitor	–	–	IC50	213 nM
Cc1cc(C(=O)Nc2ccccc2C(=O)NCc2cn(C)nn2)c(C)n1Cc1ccc(S(N)(=O)=O)cc1	CA9	enzyme activity	inhibitor	–	–	IC50	38.9 nM
CSCC[C@H](N)C(=O)NCC(=O)N[C@@H](Cc1c[nH]cn1)C(=O)N[C@@H](Cc1ccccc1)C(=O)N[C@@H](CCCNC(=N)N)C(=O)N[C@@H](Cc1c[nH]c2ccccc12)C(=O)N[C@@H](CC(=O)O)C(=O)N[C@@H](CCCNC(=N)N)C(=O)N[C@@H](Cc1ccccc1)C(=O)NCC(=O)O	Melanocortin receptor 5	reporter gene	agonist	–	–	EC50	94 nM
Cc1cc2nc3c(=O)[nH]c(=O)nc-3n(C[C@H](O)[C@H](O)[C@H](O)COP(=O)(O)OP(=O)(O)OC[C@H]3O[C@@H](n4cnc5c(N)ncnc54)[C@H](O)[C@@H]3O)c2cc1C	RNA-binding protein 14 (Homo sapiens, UniProt Q96PK6)	binding	–	–	lysate	Kd	32 nM
CC(=O)Nc1cccc2c1CC(C)N2Cc1ccoc1C(=O)Nc1ccc(S(N)(=O)=O)cc1 (centres unmarked)	CA9	enzyme activity	inhibitor	–	–	IC50	37.2 nM
COc1ccc(-c2nsc(NC(=O)[C@@H]3C[C@H]3C)c2C)cc1	Metabotropic glutamate receptor 1 (GRM1, Homo sapiens, UniProt Q13255)	calcium signal	agonist	–	–	EC50	> 25000 nM
CCCCCC(C)N1CCCn2c1nc1c2c(=O)n(C)c(=O)n1C (centres unmarked)	Adora1	ligand displacement	–	radioligand	cell membranes	Ki	> 25000 nM
N=C(N)NCCC[C@H](NC(=O)[C@H](CC(=O)O)NC(=O)[C@@H](N)Cc1c[nH]c2ccccc12)C(=O)N[C@@H](Cc1ccccc1)C(=O)NCC(=O)O	Melanocortin receptor 5	reporter gene	agonist	–	–	EC50	> 100000 nM
CCCN1CCN(c2ccc(-c3cncc(Cl)c3N3CCC4(CCNC4=O)CC3)cc2)CC1	NUAK family SNF1-like kinase 2 (NUAK2, Homo sapiens, UniProt Q9H093)	cell-free assay	–	–	lysate	Kd	23300 nM
CCS(=O)(=O)Nc1ccc(Nc2c3ccccc3nc3cc(NC(=O)CCCC[C@@H]4SC[C@@H]5NC(=O)N[C@@H]54)ccc23)c(OC)c1	Lymphocyte antigen 6K (Homo sapiens, UniProt Q17RY6)	binding	–	SPR	–	Kd	4700 nM
O=C(Nc1ccc(N2C(=O)c3ccccc3C2=O)c(Cl)c1)c1ncccc1Cl	Metabotropic glutamate receptor 4 (GRM4, Homo sapiens, UniProt Q14833)	calcium signal	agonist	–	–	EC50	> 10000 nM
CCCCn1c(=O)c2[nH]c(C34CC5CC(CC3C5)C4)nc2n(CCCO)c1=O	Adora1	ligand displacement	–	radioligand	cell membranes	Ki	0.368 nM
O=S(=O)(NCCNC/C=C/c1ccc(Br)cc1)c1cccc2cnccc12	PKN1	enzyme activity	inhibitor	–	–	IC50	155 nM
NS(=O)(=O)c1ccc(NC(=S)N2CCN(C(=O)c3ccco3)CC2)cc1	CA9	enzyme activity	inhibitor	–	–	IC50	37.2 nM
N=C(N)NCCC[C@H](N)C(=O)N[C@@H](Cc1ccccc1)C(=O)NCC(=O)O	Melanocortin receptor 5	reporter gene	agonist	–	–	EC50	> 100000 nM
Cc1cnc(-c2ccc(-c3ccc(NC(=O)Nc4c(F)cc(F)cc4F)cc3F)c3c2C(=O)NC3)[nH]1	Tyrosine-protein kinase HCK (HCK, Homo sapiens, UniProt P08631)	binding	–	competition with immobilised ligand	–	Kd	18 nM
CNc1cccc2cc(C(=O)NCc3ccc(C(=O)O)cc3)c(=O)[nH]c12	gyrB	binding	–	ITC	–	Kd	9.3 nM

SMILES	target	observed	mode	technique	notes	measurement	value
CSCC[C@H](NC(=O)[C@@H](NC(=O)[C@@H](N)Cc1ccc(O)cc1)C(C)C)C(=O)NCC(=O)N[C@@H](Cc1c[nH]cn1)C(=O)N[C@@H](Cc1ccccc1)C(=O)N[C@@H](CCCNC(=N)N)C(=O)N[C@@H](Cc1c[nH]c2ccccc12)C(=O)O	Melanocortin receptor 5	reporter gene	agonist	–	–	EC50	710 nM
Cc1ccc(S(N)(=O)=O)c(C(=O)Nc2ccc(NC(=O)NCC3CCCO3)cc2)c1 (centres unmarked)	CA9	enzyme activity	inhibitor	–	–	IC50	7880 nM
O=C(O)c1ccc(NC(=O)c2cc3ccccc3[nH]c2=O)cc1	gyrB	binding	–	ITC	–	Kd	730 nM
CCCC(C)N1CCCn2c1nc1c2c(=O)n(C)c(=O)n1C (centres unmarked)	Adora1	ligand displacement	–	radioligand	cell membranes	Ki	> 25000 nM
N=C(N)NCCC[C@H](NC(=O)[C@H](CC(=O)O)NC(=O)[C@H](Cc1c[nH]c2ccccc12)NC(=O)[C@H](CCCNC(=N)N)NC(=O)[C@@H](N)Cc1ccccc1)C(=O)N[C@@H](Cc1ccccc1)C(=O)O	Melanocortin receptor 5	reporter gene	agonist	–	–	EC50	6730 nM
CNc1cccc2cc(C(=O)NCc3cccc(C(=O)O)c3)c(=O)[nH]c12	gyrB	binding	–	ITC	–	Kd	390 nM
CCCC[C@H](NC(=O)[C@@H](NC(=O)[C@@H](N)Cc1ccc(O)cc1)C(C)C)C(=O)NCC(=O)N[C@@H](Cc1c[nH]cn1)C(=O)N[C@@H](Cc1ccccc1)C(=O)N[C@@H](CCCNC(=N)N)C(=O)N[C@H](Cc1c[nH]c2ccccc12)C(=O)N[C@@H](CC(=O)O)C(=O)N[C@@H](CCCNC(=N)N)C(=O)N[C@@H](Cc1ccccc1)C(=O)NCC(=O)O	Melanocortin receptor 5	reporter gene	agonist	–	–	EC50	10 nM
CNc1cccc2cc(C(=O)Nc3cccc(CC(=O)O)c3)c(=O)[nH]c12	gyrB	binding	–	ITC	–	Kd	37 nM
CCCN1CCCn2c1nc1c2c(=O)n(C)c(=O)n1C	Adora1	ligand displacement	–	radioligand	cell membranes	Ki	3870 nM
NS(=O)(=O)c1cc(C(=O)Nc2ccc(NC(=O)CCN3CCCCC3)cc2)ccc1Cl	CA9	enzyme activity	inhibitor	–	–	IC50	160 nM
CN1CCCn2c1nc1c2c(=O)n(C)c(=O)n1C	Adora1	ligand displacement	–	radioligand	cell membranes	Ki	> 25000 nM
NS(=O)(=O)c1cc(CNC(=O)N(Cc2ccc(O)cc2)CC2CC2)ccc1F	CA9	enzyme activity	inhibitor	–	–	IC50	1200 nM
CC(C)CCCC(C)N1CCCn2c1nc1c2c(=O)n(C)c(=O)n1C (centres unmarked)	Adora1	ligand displacement	–	radioligand	cell membranes	Ki	7690 nM
CSCC[C@H](NC(=O)[C@@H](NC(=O)[C@@H](N)Cc1ccc(O)cc1)C(C)C)C(=O)NCC(=O)N[C@@H](Cc1c[nH]cn1)C(=O)N[C@@H](Cc1ccccc1)C(=O)N[C@@H](CCCNC(=N)N)C(=O)N[C@@H](Cc1c[nH]c2ccccc12)C(=O)N[C@@H](CC(=O)O)C(=O)N[C@@H](CCCNC(=N)N)C(=O)O	Melanocortin receptor 5	reporter gene	agonist	–	–	EC50	62 nM
NS(=O)(=O)c1cccc(NC(=O)CCN2CCC(c3cccc4[nH]ccc34)CC2)c1	CA9	enzyme activity	inhibitor	–	–	IC50	11000 nM
N=C(N)NCCC[C@H](NC(=O)[C@H](CC(=O)O)NC(=O)[C@H](Cc1c[nH]c2ccccc12)NC(=O)[C@H](CCCNC(=N)N)NC(=O)[C@H](Cc1ccccc1)NC(=O)[C@@H](N)Cc1c[nH]cn1)C(=O)N[C@@H](Cc1ccccc1)C(=O)NCC(=O)O	Melanocortin receptor 5	reporter gene	agonist	–	–	EC50	760 nM
NS(=O)(=O)c1ccc(NC(=O)C(Cc2c[nH]c3ccccc23)NC(=O)c2cccs2)cc1 (centres unmarked)	CA9	enzyme activity	inhibitor	–	–	IC50	37.2 nM
